From ChEMBL document CHEMBL2407062, “Synthesis and anticancer activities of 5,6,7-trimethoxy-N-phenyl(ethyl)-4-aminoquinazoline derivatives” (Eur J Med Chem, 2013)
Calls of active or inactive are those of the source. No cut-off for these calls is given here.

Key:
[1] = tested on: Bcap37; test: Growth inhibition of human Bcap37 cells at 1 uM after 72 hrs by MTT assay relative to control; format: functional; settings: Homo sapiens, Bcap37, 72 h; read-out: GI
Summary of the method: (§1)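 Cells in RPMI 1640 with 10% heat-inactivated FBS, 37 °C, 5% CO2. Seeded at 2 × 10³ cells per well. Compounds dissolved in DMSO, diluted in medium, tested at 1–100 μM for 72 h; 0.1% DMSO control. MTT read-out, absorbance at 595 nm. Mean ± SD of triplicate experiments. IC50 taken from the dose–response curve.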

[2] = target: T1, Mitogen-activated protein kinase; ERK1/ERK2 (Homo sapiens) (UniProt P27361+P28482); test: Inhibition of EGF-induced ERK1/2 phosphorylation in human PC3 cells at 1.28 uM incubated for 60 mins prior to EGF-treatment measured after 10 mins by Western blotting analysis; format: cell-based; settings: PC-3
Summary of the method: (§2)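 PC3 cells grown 36–48 h in RPMI 1640 with 10% FBS at 37 °C, then serum-starved 24 h. Treated with compound for 60 min, then EGF 10 ng/mL for 10 min; quenched on ice. Cells washed with cold PBS and lysed in NP-40/SDS buffer with Na3VO4 and NaF. Run on 10% SDS-PAGE, PVDF blot probed for pERK1/2 with actin as loading control, ECL detection.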

[3] = target: T1, Mitogen-activated protein kinase; ERK1/ERK2 (Homo sapiens); test: Inhibition of EGF-induced ERK1/2 phosphorylation in human PC3 cells at 10 uM incubated for 60 mins prior to EGF-treatment measured after 10 mins by Western blotting analysis; format: cell-based; settings: PC-3; summary of the method: as §2
[4] = tested on: Bcap37; test: Growth inhibition of human Bcap37 cells at 10 uM after 72 hrs by MTT assay relative to control; format: functional; settings: Homo sapiens, Bcap37, 72 h; read-out: GI; summary of the method: as §1
[5] = tested on: PC-3; test: Growth inhibition of human PC3 cells at 10 uM after 72 hrs by MTT assay relative to control; format: functional; settings: for inhibition of growth at 10 µM: Homo sapiens, PC-3, 72 h, read-out: GI; summary of the method: as §1
[6] = tested on: PC-3; test: Growth inhibition of human PC3 cells at 1 uM after 72 hrs by MTT assay relative to control; format: functional; settings: for inhibition of growth at 1 µM: Homo sapiens, PC-3, 72 h, read-out: GI; summary of the method: as §1
[7] = tested on: BGC-823; test: Growth inhibition of human BGC823 cells at 10 uM after 72 hrs by MTT assay relative to control; format: functional; settings: BGC-823, 72 h, read-out: GI; summary of the method: as §1
[8] = tested on: BGC-823; test: Growth inhibition of human BGC823 cells at 1 uM after 72 hrs by MTT assay relative to control; format: functional; settings: BGC-823, 72 h, read-out: GI; summary of the method: as §1
[9] = target: T1, Mitogen-activated protein kinase; ERK1/ERK2 (Homo sapiens); test: Inhibition of EGF-induced ERK1/2 phosphorylation in human PC3 cells at 5.12 uM incubated for 60 mins prior to EGF-treatment measured after 10 mins by Western blotting analysis; format: cell-based; settings: PC-3; summary of the method: as §2

T1 sequence (P27361 whole entry, looked up): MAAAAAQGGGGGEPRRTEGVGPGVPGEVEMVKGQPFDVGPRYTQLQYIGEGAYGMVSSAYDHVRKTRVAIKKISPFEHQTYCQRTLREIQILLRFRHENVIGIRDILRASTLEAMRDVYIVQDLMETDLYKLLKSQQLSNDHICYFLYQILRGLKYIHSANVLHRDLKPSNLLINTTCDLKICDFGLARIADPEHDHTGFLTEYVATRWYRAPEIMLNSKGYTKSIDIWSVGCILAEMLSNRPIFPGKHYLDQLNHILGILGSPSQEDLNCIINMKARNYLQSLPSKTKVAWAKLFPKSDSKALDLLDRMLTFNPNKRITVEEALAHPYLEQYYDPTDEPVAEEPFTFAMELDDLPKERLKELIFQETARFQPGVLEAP
T1 sequence (P28482 whole entry, looked up): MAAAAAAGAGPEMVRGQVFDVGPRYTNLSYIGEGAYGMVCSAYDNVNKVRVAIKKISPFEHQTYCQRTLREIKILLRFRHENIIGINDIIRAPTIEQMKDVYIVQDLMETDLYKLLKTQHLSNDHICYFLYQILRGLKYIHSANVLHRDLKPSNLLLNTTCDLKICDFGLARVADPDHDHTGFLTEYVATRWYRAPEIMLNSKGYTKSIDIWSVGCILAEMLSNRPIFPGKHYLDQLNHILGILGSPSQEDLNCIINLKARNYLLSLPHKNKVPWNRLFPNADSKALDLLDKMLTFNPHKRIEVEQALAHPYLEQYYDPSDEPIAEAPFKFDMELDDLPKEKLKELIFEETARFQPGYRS

Row | Compound | inhibition of growth at 1 µM [1] | inhibition [2] | inhibition [3] | inhibition of growth at 10 µM [4] | inhibition of growth at 10 µM [5] | inhibition of growth at 1 µM [6] | inhibition of growth at 10 µM [7] | inhibition of growth at 1 µM [8] | inhibition [9] | growth inhibition (GI) [5] | growth inhibition (GI) [6]
1 | COc1cc2ncnc(Nc3ccc(C(F)(F)F)cc3)c2c(OC)c1OC | 8.6% | Active | Active | 32.3% | 29% | 7.4% | 17.4% | 2.4% | – | – | –
2 | COc1cc2ncnc(Nc3cc(F)ccc3Br)c2c(OC)c1OC | 10.5% | – | – | 18.9% | 34.7% | 12.8% | 60.7% | 12.4% | – | – | –
3 | COc1cc2ncnc(Nc3ccc(Cl)cc3)c2c(OC)c1OC | 22.2% | – | – | 26.4% | 31.3% | 6.3% | 43% | 15.5% | – | – | –
4 | COc1cc2ncnc(NCCc3cccc(F)c3)c2c(OC)c1OC | 2.1% | – | – | 45.8% | 61.7% | 35.6% | 58.9% | 40.8% | – | – | –
5 | COc1cc2ncnc(Nc3ccc(F)cc3)c2c(OC)c1OC | 7.8% | – | Active | 10.8% | 9.1% | 3.1% | – | – | Active | – | –
6 | COc1cc2ncnc(Nc3ccc(Br)cc3)c2c(OC)c1OC | 10.4% | – | Active | 26.1% | 22.2% | 1% | 32.6% | 13.8% | – | – | –
7 | COc1cc2ncnc(Nc3cccc(F)c3)c2c(OC)c1OC | – | – | Active | – | – | – | – | – | Active | – | –
8 | COc1cc2ncnc(Nc3cccc(F)c3)c2c(OC)c1OC.Cl | 7% | – | – | 13.5% | – | 14.9% | – | – | – | 38.9% | –
9 | COc1cc2ncnc(Nc3ccc([N+](=O)[O-])cc3)c2c(OC)c1OC | -12% | – | – | -16.3% | 24.9% | 7.9% | – | – | – | – | –
10 | COc1cc2ncnc(Nc3cc(C(F)(F)F)ccc3F)c2c(OC)c1OC | 14.4% | – | Active | 27.6% | 29.2% | 7.6% | – | – | – | – | –
11 | COc1cc2ncnc(Nc3ccccc3F)c2c(OC)c1OC | – | – | Active | – | 24% | 0.9% | – | – | – | – | –
12 | COc1cc2ncnc(Nc3cccc(Cl)c3)c2c(OC)c1OC.Cl | 11% | – | – | 17.5% | – | – | 23.9% | 5.9% | – | 28.8% | 16.9%
13 | COc1cc2ncnc(Nc3cccc(C(F)(F)F)c3)c2c(OC)c1OC | 21% | Active | Active | 23.5% | 46.6% | 14.9% | 24.3% | 1% | – | – | –
14 | COc1cc2ncnc(Nc3ccc(Br)cc3Cl)c2c(OC)c1OC | 8.7% | – | – | 18.6% | 49.7% | -8.4% | – | – | – | – | –
